Test results published in ChEMBL document CHEMBL4359879, “Synthesis and evaluation of 2-carboxy indole derivatives as potent and selective anti-leukemic agents” (Eur J Med Chem, 2019).
Activity calls are given as the source filed them. No cut-off for these calls is given here.

Assays:
HL-60 [1] = experiment: Effect on human HL60 cells assessed as fold change in TAS1R1 gene expression at 1.085 uM incubated for 6 hrs by microarray-based method; assay type: functional
Summary of the method: (§1)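 HL60 cells were treated in triplicate with 1.085 µM or vehicle for 6 h. Total RNA was extracted with on-column DNase treatment and profiled on expression arrays.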

HL-60 [2] = experiment: Effect on human HL60 cells assessed as fold change in NPIPB8 gene expression at 1.085 uM incubated for 6 hrs by microarray-based method; assay type: functional; summary of the method: as §1
HL-60 [3] = experiment: Effect on human HL60 cells assessed as fold change in PPP1R1A gene expression at 1.085 uM incubated for 6 hrs by microarray-based method; assay type: functional; summary of the method: as §1
HL-60 [4] = experiment: Effect on human HL60 cells assessed as fold change in NCBP2-AS2 gene expression at 1.085 uM incubated for 6 hrs by microarray-based method; assay type: functional; summary of the method: as §1
HL-60 [5] = experiment: Induction of cell cycle arrest in human HL60 cells assessed as accumulation of cells at sub G0/G1 phase at EC50 incubated for 12 hrs by PI staining based flow cytometric analysis (reference value: 1.67%); assay type: functional
RS4-11 [6] = experiment: Antiproliferative activity against human RS4:11 cells incubated for 48 hrs by MTT assay; assay type: functional, cell-based; details: RS4-11, 48 h
Summary of the method: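 Cells grown in RPMI-1640 with 10% FBS, penicillin/streptomycin, 37 °C, 5% CO2. After 48 h of exposure to a dilution series, MTT was added (0.5 mg/ml final) for 4 h. Formazan was dissolved overnight in acidic SDS (10% SDS, 0.01 mol/L HCl) and absorbance read at 570 and 620 nm. Survival was expressed relative to controls, and EC50 was fitted from dose-response curves.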

HL-60 [7] = experiment: Effect on human HL60 cells assessed as fold change in KPNA1 gene expression at 1.085 uM incubated for 6 hrs by microarray-based method; assay type: functional; summary of the method: as §1
HL-60 [8] = experiment: Effect on human HL60 cells assessed as fold change in GDAP1 gene expression at 1.085 uM incubated for 6 hrs by microarray-based method; assay type: functional; summary of the method: as §1
CCRF-CEM = experiment: Effect on human CEM cells assessed as increase in p53 protein expression at 300 nM incubated for 15 to 360 mins by Western blot analysis; assay type: functional, cell-based
Summary of the method: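 RS4;11, CEM and HL60 cells were exposed to 300 nM for 0, 15, 30, 60 and 360 min. Lysates were immunoblotted for β-tubulin and p53, with lamin B1 as loading control. Detection was by chemiluminescence.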

HL-60 [9] = experiment: Induction of cell cycle arrest in human HL60 cells assessed as accumulation of cells at G2/M phase at EC50 incubated for 12 hrs by PI staining based flow cytometric analysis (reference value: 23.0%); assay type: functional
HL-60 [10] = experiment: Effect on human HL60 cells assessed as fold change in C7orf43 gene expression at 1.085 uM incubated for 6 hrs by microarray-based method; assay type: functional; summary of the method: as §1
RS4-11 [11] = experiment: Antitumor activity against human RS4:11 cells xenografted in NOD/SCID mouse assessed as increase in survival at 10 mg/kg, ip administrated 5 times per week; assay type: functional, organism-based
Summary of the method: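 Ten million RS4;11 cells were injected into the tail vein of unconditioned NOD/SCID mice. Engraftment was tracked by flow cytometry of human versus mouse CD45 in ficoll-isolated blood. When human CD45+ cells reached ≥1.5% in half of the mice, animals were randomized (n=5 per group) to vehicle (1% PVP, 4% DMSO, 95% PBS) or 10 mg/kg ip, 5x per week until death. Groups were compared by Kaplan-Meier curves and log-rank test.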

HL-60 [12] = experiment: Effect on human HL60 cells assessed as fold change in flaw-mawbo gene expression at 1.085 uM incubated for 6 hrs by microarray-based method; assay type: functional
HL-60 [13] = experiment: Effect on human HL60 cells assessed as fold change in TM2D3 gene expression at 1.085 uM incubated for 6 hrs by microarray-based method; assay type: functional; summary of the method: as §1
HL-60 [14] = experiment: Antiproliferative activity against human HL60 cells assessed as reduction in cell viability after 48 hrs by MTT assay; details: HL-60, 48 h
HL-60 [15] = experiment: Induction of cell cycle arrest in human HL60 cells assessed as accumulation of cells at sub G0/G1 phase at EC50 incubated for 18 hrs by PI staining based flow cytometric analysis (reference value: 1.67%); assay type: functional
RS4-11 [16] = experiment: Induction of cell cycle arrest in human RS4:11 cells assessed as effect on S phase at 300 nM incubated for 18 hrs by BrdU/propidium iodide staining based flow cytometric analysis; assay type: functional
Summary of the method: (§2)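 RS4;11 cells treated with 300 nM or DMSO vehicle for 18 h, then pulsed with 10 μM BrdU for 1 h. Harvested cells immunostained for BrdU/PI (cell cycle), γH2AX (DNA damage) and PARP (apoptosis). Multicolor flow cytometry gated G1, sub-G2-like, G2/M and sub-G0/G1 populations.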

HL-60 [17] = experiment: Effect on human HL60 cells assessed as fold change in TRPM2 gene expression at 1.085 uM incubated for 6 hrs by microarray-based method; assay type: functional
Tubulin (Homo sapiens) = Tubulin (Homo sapiens) (UniProt P68371+Q9H4B7+P0DPH7+P68366+Q13509+Q71U36+P04350+Q3ZCM7+P07437+P68363+Q9BQE3+Q6PEY2+Q13885+Q9BVA1+Q9BUF5); experiment: Induction of microtubule network depolymerization in human HeLa cells assessed as fragmented centrosomal material at 500 nM incubated for 18 hrs by DAPI staining based fluorescence microscopic method; assay type: cell-based
Summary of the method: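 HeLa cells (100,000/mL) cultured overnight on glass-bottom dishes, then exposed to 500 nM or 1 μM, or DMSO, for 18 h. Permeabilized (0.5% Triton X-100) and fixed (3.7% formaldehyde). Stained overnight at 4 °C with anti-β-tubulin, then Alexa Fluor 647 secondary for 1 h at room temperature, and DAPI 1 μg/mL for 10 min. Examined by fluorescence microscopy.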

RS4-11 [18] = experiment: Induction of apoptosis in human RS4:11 cells at 300 nM incubated for 18 hrs by Annexin V-FITC/propidium iodide staining-based flow cytometric analysis; assay type: functional, cell-based
Summary of the method: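 CEM, HL60 or RS4;11 cells (5×10^5) treated with 300 nM or vehicle for 18 h. Stained with FITC-Annexin V in binding buffer for 15 min at 37 °C, then PI (5 μg/mL) for 3 min. Analyzed by flow cytometry.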

HL-60 [19] = experiment: Effect on human HL60 cells assessed as fold change in SLC8A2 gene expression at 1.085 uM incubated for 6 hrs by microarray-based method; assay type: functional; summary of the method: as §1
HL-60 [20] = experiment: Effect on human HL60 cells assessed as fold change in TAF15 gene expression at 1.085 uM incubated for 6 hrs by microarray-based method; assay type: functional; summary of the method: as §1
RS4-11 [21] = experiment: Induction of DNA damage in human RS4:11 cells assessed as accumulation of cells at G1 phase at 300 nM incubated for 18 hrs in presence of H2AX antibody by immunofluorescent staining based flow cytometric analysis relative to control; assay type: functional; summary of the method: as §2

COC(=O)c1[nH]c2cc(OC)ccc2c1-c1ccc(C(F)(F)F)cc1
fold change (FC) (HL-60 [1]): -1.51 | fold change (FC) (HL-60 [2]): 1.5 | fold change (FC) (HL-60 [3]): -1.7 | fold change (FC) (HL-60 [4]): -1.58 | Activity (HL-60 [5]): 12.1% | EC50 (RS4-11 [6]): 300 nM | fold change (FC) (HL-60 [7]): 1.89 | fold change (FC) (HL-60 [8]): -1.61 | Activity (CCRF-CEM): Active | Activity (HL-60 [9]): 48% | fold change (FC) (HL-60 [10]): -1.72 | Activity (RS4-11 [11]): Active | fold change (FC) (HL-60 [12]): -1.62 | fold change (FC) (HL-60 [13]): -1.65 | EC90 (HL-60 [14]): 1000 nM | Activity (HL-60 [15]): 24.1% | Activity (RS4-11 [16]): inactive | fold change (FC) (HL-60 [17]): 2.21 | Activity (Tubulin (Homo sapiens)): Active | Activity (RS4-11 [18]): Active | fold change (FC) (HL-60 [19]): -1.53 | fold change (FC) (HL-60 [20]): 1.75 | Activity (RS4-11 [21]): 6.9%
